Measured values reported in ChEMBL document CHEMBL3856284, “Discovery, design and synthesis of 6H-anthra[1,9-cd]isoxazol-6-one scaffold as G9a inhibitor through a combination of shape-based virtual screening and structure-based molecular modification” (Bioorg Med Chem, 2016).
Active and inactive are the calls of the source. The calls are words filed in the database; no cut-off is given here.

Legend:
[1] = target: T1, Histone-lysine N-methyltransferase EHMT2 (Homo sapiens, UniProt Q96KQ7); test: Inhibition of G9a (unknown origin) using biotinylated-histone H3 (1 to 21 residues)/S-adenosyl-methionine as substrate/methyl donor after 3 hrs by AlphaScreen assay
T1 sequence (Q96KQ7 whole entry): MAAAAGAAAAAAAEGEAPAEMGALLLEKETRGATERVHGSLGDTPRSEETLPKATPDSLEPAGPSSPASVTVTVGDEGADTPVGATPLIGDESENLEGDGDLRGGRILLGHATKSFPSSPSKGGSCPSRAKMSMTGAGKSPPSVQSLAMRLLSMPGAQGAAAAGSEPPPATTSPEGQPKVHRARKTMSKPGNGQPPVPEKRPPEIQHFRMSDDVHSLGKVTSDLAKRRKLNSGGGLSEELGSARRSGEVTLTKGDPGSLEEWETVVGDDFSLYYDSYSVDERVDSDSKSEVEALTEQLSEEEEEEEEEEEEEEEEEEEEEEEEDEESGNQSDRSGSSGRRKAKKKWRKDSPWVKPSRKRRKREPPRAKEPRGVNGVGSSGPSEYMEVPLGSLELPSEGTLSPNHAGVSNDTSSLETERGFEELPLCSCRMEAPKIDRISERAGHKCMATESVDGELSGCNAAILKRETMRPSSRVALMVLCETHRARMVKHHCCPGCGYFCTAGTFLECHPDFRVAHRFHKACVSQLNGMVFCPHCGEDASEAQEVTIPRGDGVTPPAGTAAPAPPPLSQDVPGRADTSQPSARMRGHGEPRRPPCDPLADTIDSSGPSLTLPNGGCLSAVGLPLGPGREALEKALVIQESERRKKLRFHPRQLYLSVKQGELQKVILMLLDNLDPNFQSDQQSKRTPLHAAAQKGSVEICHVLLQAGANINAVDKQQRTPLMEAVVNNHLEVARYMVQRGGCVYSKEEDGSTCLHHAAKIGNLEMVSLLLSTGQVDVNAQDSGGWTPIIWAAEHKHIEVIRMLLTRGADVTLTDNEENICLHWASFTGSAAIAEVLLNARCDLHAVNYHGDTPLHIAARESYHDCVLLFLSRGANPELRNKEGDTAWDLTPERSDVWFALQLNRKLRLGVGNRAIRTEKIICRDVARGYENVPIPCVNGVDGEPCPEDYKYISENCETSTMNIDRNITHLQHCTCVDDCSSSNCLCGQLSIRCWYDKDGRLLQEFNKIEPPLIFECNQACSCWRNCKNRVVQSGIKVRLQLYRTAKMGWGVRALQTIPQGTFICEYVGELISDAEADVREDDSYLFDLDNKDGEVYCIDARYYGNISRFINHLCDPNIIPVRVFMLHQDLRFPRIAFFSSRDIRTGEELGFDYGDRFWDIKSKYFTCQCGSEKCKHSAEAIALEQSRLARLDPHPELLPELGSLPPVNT
Outline: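 AlphaScreen G9a assay. Compounds were first screened at 10 µM. IC50 came from concentration-response curves of ten escalating concentrations (0.1 nM–10 µM), using two independent experiments, reported as mean ± SD.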

MCF7 [2] = test: Induction of phenotypic changes in human MCF7 cells assessed as distortion at 4 uM after 24 hrs by inverted light microscopic method; assay type: functional, cell-based
Outline: (§1)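 MCF-7 cells were incubated 24 h with 2, 4 or 8 µM compound, with an untreated group as control. Cell morphology (distortion, blebbing, shrinkage, rounding, necrosis) was examined under an inverted light microscope at ×200.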

MCF7 [3] = test: Induction of phenotypic changes in human MCF7 cells assessed as membrane blebbing at 4 uM after 24 hrs by inverted light microscopic method; assay type: functional, cell-based; outline: as §1
MCF7 [4] = test: Induction of phenotypic changes in human MCF7 cells assessed as round in shape at 8 uM after 24 hrs by inverted light microscopic method; assay type: functional, cell-based; outline: as §1
MCF7 [5] = test: Induction of phenotypic changes in human MCF7 cells at 2 uM after 24 hrs by inverted light microscopic method; assay type: functional, cell-based; outline: as §1
MCF7 [6] = test: Induction of apoptosis in human MCF7 cells assessed as early apoptotic cells at 2 uM after 48 hrs by annexin V staining-based flow cytometric analysis (reference value: 0.5%); assay type: functional
MCF7 [7] = test: Induction of apoptosis in human MCF7 cells assessed as late apoptotic cells at 2 uM after 48 hrs by annexin V staining-based flow cytometric analysis (reference value: 11%); assay type: functional
MCF7 [8] = test: Induction of apoptosis in human MCF7 cells assessed as viable cells at 2 uM after 48 hrs by annexin V staining-based flow cytometric analysis (reference value: 82.85%); assay type: functional; settings: MCF7, 48 h, read-out: Activity
MCF7 [9] = test: Induction of apoptosis in human MCF7 cells assessed as early apoptotic cells at 4 uM after 48 hrs by annexin V staining-based flow cytometric analysis (reference value: 0.5%); assay type: functional
MCF7 [10] = test: Induction of apoptosis in human MCF7 cells assessed as late apoptotic cells at 4 uM after 48 hrs by annexin V staining-based flow cytometric analysis (reference value: 11%); assay type: functional
MCF7 [11] = test: Induction of apoptosis in human MCF7 cells assessed as necrotic cells at 4 uM after 48 hrs by annexin V staining-based flow cytometric analysis (reference value: 5.65%); assay type: functional
MCF7 [12] = test: Induction of apoptosis in human MCF7 cells assessed as viable cells at 4 uM after 48 hrs by annexin V staining-based flow cytometric analysis (reference value: 82.85%); assay type: functional; settings: MCF7, 48 h, read-out: Activity
MCF7 [13] = test: Induction of apoptosis in human MCF7 cells assessed as late apoptotic cells at 8 uM after 48 hrs by annexin V staining-based flow cytometric analysis (reference value: 11%); assay type: functional
MCF7 [14] = test: Induction of apoptosis in human MCF7 cells assessed as necrotic cells at 8 uM after 48 hrs by annexin V staining-based flow cytometric analysis (reference value: 5.65%); assay type: functional
MCF7 [15] = test: Induction of apoptosis in human MCF7 cells assessed as viable cells at 8 uM after 48 hrs by annexin V staining-based flow cytometric analysis (reference value: 82.85%); assay type: functional; settings: MCF7, 48 h, read-out: Activity
Mus musculus [16] = test: AUC in mouse at 10 mg/kg, iv after 2 mins to 24 hrs by LC-MS/MS analysis; settings: in vivo
Mus musculus [17] = test: Tmax in mouse at 10 mg/kg, po after 5 mins to 24 hrs by LC-MS/MS analysis; settings: in vivo
Mus musculus [18] = test: Cmax in mouse at 10 mg/kg, po after 5 mins to 24 hrs by LC-MS/MS analysis; settings: in vivo
Mus musculus [19] = test: Half life in mouse at 10 mg/kg, iv after 2 mins to 24 hrs by LC-MS/MS analysis; settings: in vivo
Mus musculus [20] = test: Clearance in mouse at 10 mg/kg, iv after 2 mins to 24 hrs by LC-MS/MS analysis; settings: in vivo
Mus musculus [21] = test: Oral bioavailability in mouse at 10 mg/kg after 5 mins to 24 hrs by LC-MS/MS analysis; settings: in vivo
Mus musculus [22] = test: Volume of distribution in mouse at 10 mg/kg, po after 5 mins to 24 hrs by LC-MS/MS analysis; settings: in vivo

- IC50 [1]: 2180 nM
- AUC (Mus musculus [16]): 1300 ng·h/mL
- Tmax (Mus musculus [17]): 6.7 h
- Cmax (Mus musculus [18]): 70.7 ng/mL
- half-life (Mus musculus [19]): 414 min
- clearance (Mus musculus [20]): 135 mL/min/kg
- bioavailability (Mus musculus [21]): 55.5%
- Vd (Mus musculus [22]): 90.7 L/kg
SMILES: O=C1c2ccccc2-c2onc3c(N4CCCCC4)cc(NCCN4CCCC4)c1c23
- Activity (MCF7 [2]): Active
- Activity (MCF7 [3]): Active
- Activity (MCF7 [4]): Active
- Activity (MCF7 [5]): Active
- Activity (MCF7 [6]): 0.3%
- Activity (MCF7 [7]): 18.25%
- viability at 2 µM (MCF7 [8]): 78.2%
- Activity (MCF7 [9]): 0.8%
- Activity (MCF7 [10]): 26.05%
- Activity (MCF7 [11]): 3.1%
- viability at 4 µM (MCF7 [12]): 70%
- Activity (MCF7 [13]): 30.05%
- Activity (MCF7 [14]): 0.75%
- viability at 8 µM (MCF7 [15]): 66.5%
